Data taken from publication PMC8230583 (Polymer Chemistry, 2021).

Test: Critical aggregation concentration by Nile Red fluorimetry
Type: physicochemical
Conditions: ratio of CAC in water to CAC in 150 mM NaCl
In short: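 Each compound was dissolved in water or 0.15 M NaCl with mild shaking or sonication, and stocks were equilibrated overnight at room temperature. Diluted samples (pH 4.0–5.5) were equilibrated ≥3 h at room temperature. Nile Red was added from a 1 mg ml−1 acetone stock and samples equilibrated 30 min more. Emission (575–740 nm, excitation 550 nm) was recorded to follow the shift of the Nile Red maximum.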

With FDFF the “CAC in the presence of salt, times lower than in pure water” value was 1.2 times.
